In ChEMBL document CHEMBL4028909, “Discovery of an Orally Bioavailable Benzofuran Analogue That Serves as a β-Amyloid Aggregation Inhibitor for the Potential Treatment of Alzheimer's Disease” (J Med Chem, 2018):
Activity calls are given as the source filed them. The calls are words filed in the database; no cut-off is given here.

Target: Amyloid-beta precursor protein (Homo sapiens) (UniProt P05067)
Test: Induction of HFIP-pretreated amyloid beta (1 to 42) (unknown origin) disaggregation after 48 hrs by silver staining-based SDS-PAGE analysis
Method in brief: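 Aβ aggregates were incubated with compound for 48 h, with congo red as positive control. Size distribution (monomer, dimer, trimer, high-molecular-weight species) was analysed by SDS-PAGE with silver staining at the start and at the end of incubation.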

Sequence of Amyloid-beta precursor protein (Homo sapiens) (P05067 whole entry): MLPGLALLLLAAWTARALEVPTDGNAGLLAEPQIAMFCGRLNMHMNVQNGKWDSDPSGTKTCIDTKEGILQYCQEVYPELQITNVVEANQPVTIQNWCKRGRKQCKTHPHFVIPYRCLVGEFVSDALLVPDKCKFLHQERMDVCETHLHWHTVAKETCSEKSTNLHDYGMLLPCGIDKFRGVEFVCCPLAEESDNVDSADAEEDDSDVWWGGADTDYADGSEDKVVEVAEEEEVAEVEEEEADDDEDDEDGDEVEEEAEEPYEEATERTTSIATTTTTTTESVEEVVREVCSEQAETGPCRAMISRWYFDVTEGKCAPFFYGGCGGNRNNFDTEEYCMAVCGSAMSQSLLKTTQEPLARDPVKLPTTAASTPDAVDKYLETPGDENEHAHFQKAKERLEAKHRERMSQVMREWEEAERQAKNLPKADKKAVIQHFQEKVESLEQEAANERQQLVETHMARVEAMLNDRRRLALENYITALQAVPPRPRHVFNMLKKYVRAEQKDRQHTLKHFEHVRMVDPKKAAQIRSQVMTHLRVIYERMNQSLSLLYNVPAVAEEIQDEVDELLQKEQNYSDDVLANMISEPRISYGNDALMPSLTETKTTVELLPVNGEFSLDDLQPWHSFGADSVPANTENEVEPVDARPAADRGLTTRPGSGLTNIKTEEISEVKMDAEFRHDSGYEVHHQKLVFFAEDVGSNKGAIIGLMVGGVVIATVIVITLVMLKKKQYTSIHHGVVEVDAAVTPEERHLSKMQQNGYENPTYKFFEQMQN

SMILES: Nc1c(/N=N/c2ccc(-c3ccc(/N=N/c4cc(S(=O)(=O)O)c5ccccc5c4N)cc3)cc2)cc(S(=O)(=O)O)c2ccccc12
- Activity: Active
